{"source": "ChEMBL document CHEMBL1122108", "about": "“(+/-)-2-Depentylperhydrohistrionicotoxin: a new probe for a regulatory site on the nicotinic acetylcholine receptor-channel” (1982)", "key": {"[1]": {"experiment": "Percent block of sciatic nerve sartorius muscle twitch of frog 30 min after indirect stimulation and exposure to 50 uM toxin for 60 min", "assay_type": "functional, Muscle tissue", "in_short": "(§1)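 Frog sartorius nerve-muscle in oxygenated physiological solution (100% O2, pH 6.9-7.1). Indirect: nerve stimulated with supramaximal 0.05-0.1 ms pulses via Ag-AgCl salt-bridge electrode. Direct: supramaximal 1.0-2.0 ms rectangular pulses at 0.05 Hz through bipolar platinum electrode around mid-muscle. Compounds at 50 µM, diluted in physiological solution just before use, applied 60 min. Twitch tension recorded; means ± SD from at least three muscles.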"}, "[2]": {"experiment": "Percent block of sciatic nerve sartorius muscle twitch of frog 60 min after direct stimulation and exposure to 50 uM toxin for 60 min", "assay_type": "functional, Muscle tissue", "in_short": "as §1"}, "[3]": {"experiment": "Percent block of sciatic nerve sartorius muscle twitch of frog 60 min after indirect stimulation and exposure to 50 uM toxin for 60 min", "assay_type": "functional, Muscle tissue", "in_short": "as §1"}, "[4]": {"experiment": "Percent block of sciatic nerve sartorius muscle twitch of frog 30 min after direct stimulation and exposure to 50 uM toxin for 60 min", "assay_type": "functional, Muscle tissue", "in_short": "as §1"}, "[5]": {"experiment": "Percent maximum potentiation of the sciatic nerve sartorius muscle twitch after direct stimulation and exposure to 50 uM toxin for 60 min", "assay_type": "functional, frog, Muscle tissue", "in_short": "as §1"}, "[6]": {"experiment": "Percent maximum potentiation of the sciatic nerve sartorius muscle twitch after indirect stimulation and exposure to 50 uM toxin for 60 min", "assay_type": "functional, frog, Muscle tissue", "in_short": "as §1"}}, "data": [{"smiles": "CCCC[C@@H]1[C@@H](OC(C)=O)CCCC12CCCC[N+]2(C)C.[I-]", "note": "(some centres undefined)", "values": [{"measurement": "Block", "setting": "[1]", "result": 85, "unit": "%"}, {"measurement": "Block", "setting": "[2]", "result": 47, "unit": "%"}, {"measurement": "Block", "setting": "[3]", "result": 91, "unit": "%"}, {"measurement": "Block", "setting": "[4]", "result": 34, "unit": "%"}]}, {"smiles": "CCCCC1C(OC(=O)OC)CCCC12CCCCN2C(=O)OC", "note": "(centres undefined)", "values": [{"measurement": "Block", "setting": "[1]", "result": 0, "unit": "%"}, {"measurement": "Block", "setting": "[2]", "result": 0, "unit": "%"}, {"measurement": "Block", "setting": "[3]", "result": 0, "unit": "%"}, {"measurement": "Block", "setting": "[4]", "result": 0, "unit": "%"}]}, {"smiles": "CCCC[C@@H]1[C@H](O)CCCC12CCCCN2", "note": "(some centres undefined)", "values": [{"measurement": "Block", "setting": "[1]", "result": 55, "unit": "%"}, {"measurement": "Block", "setting": "[2]", "result": 30, "unit": "%"}, {"measurement": "Block", "setting": "[3]", "result": 61, "unit": "%"}, {"measurement": "Block", "setting": "[4]", "result": 19, "unit": "%"}]}, {"smiles": "CCCCC1C(O)CCCC12CCCCN2", "note": "(centres undefined)", "values": [{"measurement": "Block", "setting": "[1]", "result": 96, "unit": "%"}, {"measurement": "Block", "setting": "[2]", "result": 52, "unit": "%"}, {"measurement": "Block", "setting": "[3]", "result": 100, "unit": "%"}, {"measurement": "Block", "setting": "[4]", "result": 52, "unit": "%"}]}, {"smiles": "CCCC[C@@H]1[C@@H](O)CCCC12CCCC[N+]2(C)C.[I-]", "note": "(some centres undefined)", "values": [{"measurement": "Block", "setting": "[1]", "result": 39, "unit": "%"}, {"measurement": "Block", "setting": "[2]", "result": 43, "unit": "%"}, {"measurement": "Block", "setting": "[3]", "result": 49, "unit": "%"}, {"measurement": "Block", "setting": "[4]", "result": 29, "unit": "%"}]}, {"smiles": "CCCC[C@@H]1[C@H](O)CCCC12CCCCN2C", "note": "(some centres undefined)", "values": [{"measurement": "Block", "setting": "[1]", "result": 62, "unit": "%"}, {"measurement": "Block", "setting": "[2]", "result": 5, "unit": "%"}, {"measurement": "Block", "setting": "[3]", "result": 65, "unit": "%"}, {"measurement": "Block", "setting": "[4]", "result": 5, "unit": "%"}]}, {"smiles": "CCCCC1C(OC(C)=O)CCCC12CCCCN2C", "note": "(centres undefined)", "values": [{"measurement": "Block", "setting": "[1]", "result": 88, "unit": "%"}, {"measurement": "Block", "setting": "[2]", "result": 25, "unit": "%"}, {"measurement": "Block", "setting": "[3]", "result": 94, "unit": "%"}, {"measurement": "Block", "setting": "[4]", "result": 22, "unit": "%"}]}, {"smiles": "CCCCC1C(OC(=O)OC)CCCC12CCCCN2", "note": "(centres undefined)", "values": [{"measurement": "Block", "setting": "[1]", "result": 67, "unit": "%"}, {"measurement": "Block", "setting": "[2]", "result": 25, "unit": "%"}, {"measurement": "Block", "setting": "[3]", "result": 82, "unit": "%"}, {"measurement": "Block", "setting": "[4]", "result": 14, "unit": "%"}]}, {"smiles": "CCCC[C@@H]1C(=O)CCCC12CCCCN2C", "note": "(some centres undefined)", "values": [{"measurement": "Block", "setting": "[1]", "result": 49, "unit": "%"}, {"measurement": "Block", "setting": "[2]", "result": 33, "unit": "%"}, {"measurement": "Block", "setting": "[3]", "result": 56, "unit": "%"}, {"measurement": "Block", "setting": "[4]", "result": 26, "unit": "%"}]}, {"smiles": "CCCCC1C(O)CCCC12CCCCN2C(C)=O", "note": "(centres undefined)", "values": [{"measurement": "Block", "setting": "[1]", "result": 10, "unit": "%"}, {"measurement": "Activity", "setting": "[5]", "result": 103, "unit": "%"}, {"measurement": "Block", "setting": "[2]", "result": 24, "unit": "%"}, {"measurement": "Block", "setting": "[3]", "result": 26, "unit": "%"}, {"measurement": "Block", "setting": "[4]", "result": 20, "unit": "%"}, {"measurement": "Activity", "setting": "[6]", "result": 116, "unit": "%"}]}, {"smiles": "CCCCC1C(O)CCCC12CCCCN2C", "note": "(centres undefined)", "values": [{"measurement": "Block", "setting": "[1]", "result": 78, "unit": "%"}, {"measurement": "Block", "setting": "[2]", "result": 30, "unit": "%"}, {"measurement": "Block", "setting": "[3]", "result": 92, "unit": "%"}, {"measurement": "Block", "setting": "[4]", "result": 24, "unit": "%"}]}, {"smiles": "CCCC[C@@H]1C(=O)CCCC12CCCCN2", "note": "(some centres undefined)", "values": [{"measurement": "Block", "setting": "[1]", "result": 46, "unit": "%"}, {"measurement": "Block", "setting": "[2]", "result": 25, "unit": "%"}, {"measurement": "Block", "setting": "[3]", "result": 58, "unit": "%"}, {"measurement": "Block", "setting": "[4]", "result": 8, "unit": "%"}]}, {"smiles": "CCCCC1C(OC(C)=O)CCCC12CCCCN2C(C)=O", "note": "(centres undefined)", "values": [{"measurement": "Block", "setting": "[1]", "result": 0, "unit": "%"}, {"measurement": "Activity", "setting": "[5]", "result": 118, "unit": "%"}, {"measurement": "Block", "setting": "[2]", "result": 0, "unit": "%"}, {"measurement": "Block", "setting": "[3]", "result": 0, "unit": "%"}, {"measurement": "Block", "setting": "[4]", "result": 0, "unit": "%"}, {"measurement": "Activity", "setting": "[6]", "result": 125, "unit": "%"}]}, {"smiles": "CCCC[C@@H]1[C@H](O)CCCC12CCCC[N+]2(C)C.[I-]", "note": "(some centres undefined)", "values": [{"measurement": "Block", "setting": "[1]", "result": 74, "unit": "%"}, {"measurement": "Block", "setting": "[2]", "result": 49, "unit": "%"}, {"measurement": "Block", "setting": "[3]", "result": 83, "unit": "%"}, {"measurement": "Block", "setting": "[4]", "result": 48, "unit": "%"}]}, {"smiles": "CCCCC1C2CCCC13CCCCN3C(=O)O2", "note": "(centres undefined)", "values": [{"measurement": "Block", "setting": "[1]", "result": 35, "unit": "%"}, {"measurement": "Block", "setting": "[2]", "result": 31, "unit": "%"}, {"measurement": "Block", "setting": "[3]", "result": 66, "unit": "%"}, {"measurement": "Block", "setting": "[4]", "result": 22, "unit": "%"}]}, {"smiles": "CCCC[C@@H]1C(=O)CCCC12CCCCN2C(C)=O", "note": "(some centres undefined)", "values": [{"measurement": "Block", "setting": "[1]", "result": 7, "unit": "%"}, {"measurement": "Activity", "setting": "[5]", "result": 102, "unit": "%"}, {"measurement": "Block", "setting": "[2]", "result": 6, "unit": "%"}, {"measurement": "Block", "setting": "[3]", "result": 20, "unit": "%"}, {"measurement": "Block", "setting": "[4]", "result": 0, "unit": "%"}, {"measurement": "Activity", "setting": "[6]", "result": 117, "unit": "%"}]}, {"smiles": "CCCCCC1CCC[C@]2(CCC[C@H](O)C2CCCC)N1", "note": "(some centres undefined)", "values": [{"measurement": "Block", "setting": "[1]", "result": 100, "unit": "%"}, {"measurement": "Block", "setting": "[2]", "result": 45, "unit": "%"}, {"measurement": "Block", "setting": "[3]", "result": 100, "unit": "%"}, {"measurement": "Block", "setting": "[4]", "result": 47, "unit": "%"}]}]}
